Results taken from BindingDB's records for doi:10.1021/jm049010r (University of Florida, 2005).

Target: Melanocortin receptor 4 (Mus musculus, UniProt P56450)
Experiment: Effective concentration for mouse Melanocortin-4 receptor
Procedure, shortened: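 HEK-293 cells stably expressing mouse melanocortin receptors (G418-selected) were transiently transfected with a CRE/β-galactosidase reporter. Lysates were incubated with ONPG at 37° and read at OD405. Signals were normalized to relative protein (OD595) and to forskolin response. EC50 came from nonlinear least-squares fits of duplicate experiments in quadruplet or more.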

Sequence of Melanocortin receptor 4 (P56450 whole entry): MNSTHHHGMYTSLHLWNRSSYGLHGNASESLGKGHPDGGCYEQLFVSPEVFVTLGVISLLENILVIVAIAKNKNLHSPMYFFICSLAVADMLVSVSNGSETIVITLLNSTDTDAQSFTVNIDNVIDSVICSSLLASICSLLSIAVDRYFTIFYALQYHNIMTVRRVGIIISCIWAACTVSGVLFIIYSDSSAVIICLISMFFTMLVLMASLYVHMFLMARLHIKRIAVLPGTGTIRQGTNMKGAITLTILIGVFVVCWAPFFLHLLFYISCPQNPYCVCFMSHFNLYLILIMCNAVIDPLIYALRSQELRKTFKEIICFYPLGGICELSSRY

EC50 [nM]	Compound
0.57	C[C@@H]1NC(=O)[C@H](CC(N)=O)NC(=O)[C@H](Cc2c[nH]c3ccccc23)NC(=O)[C@H](CCCNC(=N)N)NC(=O)[C@@H](Cc2ccc(-c3ccccc3)cc2)NC(=O)[C@H](Cc2cnc[nH]2)NC(=O)[C@@H](NC(=O)[C@@H](N)Cc2ccc(O)cc2)CC(=O)N([C@@H](Cc2ccc(O)cc2)C(N)=O)C(C)(C(=O)O)NC(=O)[C@H](Cc2ccccc2)NC1=O (some centres not stated)
0.57	C[C@@H]1NC(=O)[C@H](CC(N)=O)NC(=O)[C@H](Cc2c[nH]c3ccccc23)NC(=O)[C@H](CCCNC(=N)N)NC(=O)[C@@H](Cc2cccc3ccccc23)NC(=O)[C@H](Cc2cnc[nH]2)NC(=O)[C@@H](NC(=O)[C@@H](N)Cc2ccc(O)cc2)CC(=O)N([C@@H](Cc2ccc(O)cc2)C(N)=O)C(C)(C(=O)O)NC(=O)[C@H](Cc2ccccc2)NC1=O (some centres not stated)
